Results on 10 molecules are retold here after ChEMBL document CHEMBL1154468, “Synthesis and evaluation of fluoroquinolone derivatives as substrate-based inhibitors of bacterial efflux pumps” (2008).

The target in experiment [1] is T1, Quinolone resistance protein NorA (Staphylococcus aureus) (UniProt P0A0J7).
T1 sequence (whole entry): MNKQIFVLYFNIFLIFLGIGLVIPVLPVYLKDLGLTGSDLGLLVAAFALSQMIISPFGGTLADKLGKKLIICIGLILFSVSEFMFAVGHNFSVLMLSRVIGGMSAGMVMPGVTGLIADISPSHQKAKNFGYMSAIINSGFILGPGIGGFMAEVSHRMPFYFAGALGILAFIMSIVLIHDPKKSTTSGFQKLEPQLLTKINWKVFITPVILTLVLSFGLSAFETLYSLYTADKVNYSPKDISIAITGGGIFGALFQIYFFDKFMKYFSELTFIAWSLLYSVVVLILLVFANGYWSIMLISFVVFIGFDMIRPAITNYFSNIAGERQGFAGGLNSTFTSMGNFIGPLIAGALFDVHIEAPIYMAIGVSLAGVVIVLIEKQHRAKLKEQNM
The experiment in a line: Inhibition of NorA efflux pump in Staphylococcus aureus K2361 assessed as reduction of ethidium bromide efflux at 0.5 uM […].

Experiment [2] has as its system Staphylococcus aureus. The experiment in a line: Antibacterial activity against Staphylococcus aureus K1758-P by broth microdilution technique. Type of experiment: functional. In outline:
(§1)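 S. aureus K1758-P is the susceptible control for K1758-A, a K1758-background strain carrying a constructed plasmid for mepA overexpression. MIC was determined on both.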
Background: In broth dilution the organism is exposed to a series of concentrations in liquid medium.

In experiment [3] the test system is Pseudomonas aeruginosa. The experiment in a line: Antibacterial activity against Pseudomonas aeruginosa K1536 overexpressing mexCD by broth microdilution technique. It is filed as functional. Put shortly: (§2)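 MIC tested on P. aeruginosa PAO1, the susceptible control, and on its derivatives OCR1 (mexAB overexpresser) and K1536 (mexCD overexpresser).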
For experiment [4], the system named is Pseudomonas aeruginosa. The experiment in a line: Antibacterial activity against Pseudomonas aeruginosa OCR1 overexpressing mexAB by broth microdilution technique. It is filed as functional. Put shortly: as §2
The test system of experiment [5] is Escherichia coli. The experiment in a line: Antibacterial activity against Escherichia coli AG102 overexpressing acrAB by broth microdilution technique. It is filed as functional. Put shortly: (§3)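 MIC determined against E. coli AG102, an acrAB overexpresser, alongside its susceptible parental control AG100.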
The subject of experiment [6] is Pseudomonas aeruginosa. The experiment in a line: Antibacterial activity against Pseudomonas aeruginosa PAO1 by broth microdilution technique. Type of experiment: functional. Put shortly:
as §2

Experiment [7] deals with Staphylococcus aureus. The experiment in a line: Antibacterial activity against Staphylococcus aureus K1902 by broth microdilution technique. It is filed as functional.
The subject of experiment [8] is Escherichia coli. The experiment in a line: Antibacterial activity against Escherichia coli AG100 by broth microdilution technique. Type of experiment: functional. In outline: as §3
For experiment [9], the system named is Staphylococcus aureus. The experiment in a line: Antibacterial activity against Staphylococcus aureus K1758-A overexpressing mepA by broth microdilution technique. Type of experiment: functional. Put shortly: as §1
The test system of experiment [10] is Staphylococcus aureus. The experiment in a line: Antibacterial activity against Staphylococcus aureus K2361 overexpressing norA by broth microdilution technique. It is filed as functional. Put shortly: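 MIC assessed on norA-overexpressing S. aureus K2361, paired with K1902 as its susceptible control.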
Experiment [11] has as its target T1, Quinolone resistance protein NorA (Staphylococcus aureus). Conditions: 30 uM.
The test system of experiment [12] is Staphylococcus aureus. The experiment in a line: Inhibition of MepA efflux pump in Staphylococcus aureus K2361 assessed as reduction of ethidium bromide efflux at 30 uM for 5 mins. Conditions: in the assay text read “K1758-A” for “K2361”.
Experiment [13] deals with Staphylococcus aureus. The experiment in a line: Antibacterial activity against ciprofloxacin-resistant Staphylococcus aureus at > 100 ug/ml by broth microdilution technique. Type of experiment: functional, organism-based.
Experiment [14] concerns the target T1, Quinolone resistance protein NorA (Staphylococcus aureus). The experiment in a line: Inhibition of NorA efflux pump in Staphylococcus aureus K2361 assessed as reduction of ethidium bromide efflux for 5 mins.
Experiment [15] deals with Staphylococcus aureus. The experiment in a line: Inhibition of MepA efflux pump in Staphylococcus aureus […] assessed as reduction of ethidium bromide efflux for 5 mins.
For experiment [16], the system named is Staphylococcus aureus. The experiment in a line: Inhibition of MepA efflux pump in Staphylococcus aureus K2361 assessed as reduction of ethidium bromide efflux at 10 uM for 5 mins. Conditions: in the assay text read “K1758-A” for “K2361”.
Experiment [17] addresses T1, Quinolone resistance protein NorA (Staphylococcus aureus). The experiment in a line: Inhibition of NorA efflux pump in Staphylococcus aureus K2361 assessed as reduction of ethidium bromide efflux at 2 uM for 5 mins.
Experiment [18] has the same target. The experiment in a line: Inhibition of NorA efflux pump in Staphylococcus aureus K2361 assessed as reduction of ethidium bromide efflux at 10 uM for 5 mins.
Experiment [19] relates to Staphylococcus aureus. The experiment in a line: Inhibition of MepA efflux pump in Staphylococcus aureus K2361 assessed as reduction of ethidium bromide efflux at 2 uM for 5 mins. To be noted: in the assay text read “K1758-A” for “K2361”.
In experiment [20] the test system is Staphylococcus aureus. The experiment in a line: Inhibition of MepA efflux pump in Staphylococcus aureus K2361 assessed as reduction of ethidium bromide efflux at 0.5 uM […]. To be noted: in the assay text read “K1758-A” for “K2361”.

Converted amounts (≈) assume the structure as drawn. The source made the active and inactive calls. The rule behind the calls is not given here.

For orientation: inhibition means the change of the read-out against control, counted positive when it falls. Regarding `NCc1ccc(NC(=O)Nc2ccc(Cl)cc2)cc1`, the inhibition in experiment [1] was 20%.
One may read the MIC as the lowest concentration that inhibits growth of the organism. In the case of `NCCC[C@H](N)C(=O)N[C@@H](Cc1ccccc1)C(=O)N1CCN(c2cc3c(cc2F)c(=O)c(C(=O)O)cn3C2CC2)CC1`, the MIC in [2] is more than 10 µg/mL; in experiment [3], 50 µg/mL (≈ 84.4 µM); in [4], 50 µg/mL (≈ 84.4 µM); in experiment [5] it was 10 µg/mL (≈ 16.9 µM); in experiment [6], 50 µg/mL (≈ 84.4 µM); in [7] it was more than 10 µg/mL. Further, in experiment [8], the MIC was 10 µg/mL (≈ 16.9 µM).
As for `NCCC[C@@H](NC(=O)[C@@H](N)Cc1ccccc1)C(=O)N1CCN(c2cc3c(cc2F)c(=O)c(C(=O)O)cn3C2CC2)CC1`, the MIC was 10 µg/mL (≈ 16.9 µM) in experiment [2]; more than 10 µg/mL in experiment [9]; 50 µg/mL (≈ 84.4 µM) in experiment [3]; 50 µg/mL (≈ 84.4 µM) in experiment [4]; more than 10 µg/mL in experiment [10]; 10 µg/mL (≈ 16.9 µM) in experiment [5]. The MIC in experiment [6] amounted to 50 µg/mL (≈ 84.4 µM); in experiment [7] it was 10 µg/mL (≈ 16.9 µM); in [8], 10 µg/mL (≈ 16.9 µM).
Consider `NCc1ccc(NC(=O)Nc2ccccc2)cc1`, for which the inhibition in experiment [1] was determined as 20%.
Same read-out and setting: to `O=C(Nc1ccccc1)Nc1ccccc1` belongs 20%.
Regarding `CC1COc2c(N3CCN(C)CC3)c(F)cc3c(=O)c(C(=O)O)cn1c23` (stereo not given) [OFLOXACIN], the MIC is 0.63 µg/mL (≈ 1.74 µM) in experiment [2]; 1.25 µg/mL (≈ 3.46 µM) in experiment [9]; 6.25 µg/mL (≈ 17.3 µM) in experiment [3]; 6.25 µg/mL (≈ 17.3 µM) in experiment [4]; 2.5 µg/mL (≈ 6.92 µM) in [10]; 0.16 µg/mL (≈ 0.443 µM) in experiment [5]. The MIC in experiment [6] stood at 1.25 µg/mL (≈ 3.46 µM); in experiment [7], 0.63 µg/mL (≈ 1.74 µM); in [8], 0.08 µg/mL (≈ 0.221 µM).
As for `COC(=O)[C@H]1[C@H]2C[C@@H]3c4[nH]c5cc(OC)ccc5c4CCN3C[C@H]2C[C@@H](OC(=O)c2cc(OC)c(OC)c(OC)c2)[C@@H]1OC`, the results for the inhibition in experiment [11] and in experiment [12] were 81% and 32%, respectively.
For `O=C(Nc1ccccc1)Nc1ccc(CN2CCN(c3cc4c(cc3F)c(=O)c(C(=O)O)cn4C3CC3)CC2)cc1`, the MIC in experiment [2] turned out to be 0.63 µg/mL (≈ 1.13 µM); in experiment [9], 0.63 µg/mL (≈ 1.13 µM); in experiment [3], 50 µg/mL (≈ 90 µM); in experiment [4], 50 µg/mL (≈ 90 µM); in experiment [10], 1.25 µg/mL (≈ 2.25 µM); in experiment [5], 10 µg/mL (≈ 18 µM). Moreover, the results for the MIC in experiment [6], in experiment [7] and in experiment [8] were 50 µg/mL (≈ 90 µM), 0.31 µg/mL (≈ 0.558 µM) and 5 µg/mL (≈ 9 µM), respectively. For the same molecule, the result in [13], in experiment [14] and in experiment [15] was inactive.
With `O=C(O)c1cn(C2CC2)c2cc(N3CCNCC3)c(F)cc2c1=O` [CIPROFLOXACIN], the MIC in experiment [2] was found to be 0.16 µg/mL (≈ 0.483 µM); in experiment [9] it was 0.63 µg/mL (≈ 1.9 µM); in experiment [3], 0.78 µg/mL (≈ 2.35 µM); in [4] it was 0.78 µg/mL (≈ 2.35 µM); in experiment [10], 2.5 µg/mL (≈ 7.54 µM); in [5], 0.04 µg/mL (≈ 0.121 µM). In addition, the MIC is 0.16 µg/mL (≈ 0.483 µM) in [6], 0.16 µg/mL (≈ 0.483 µM) in [7] and not above 0.019 µg/mL in [8].
Turning to `CC1COc2c(NCc3ccc(NC(=O)Nc4ccccc4)cc3)c(F)cc3c(=O)c(C(=O)O)cn1c23` (stereo not given), the inhibition was 84.1% in experiment [16]; 73.6% in [1]; 85.6% in [17]; 96.4% in experiment [18]; 65.9% in experiment [19]; 53.4% in [20]. Also, the MIC in experiment [2] was more than 100 µg/mL; in experiment [3] it was 100 µg/mL (≈ 199 µM); in [4] it was 50 µg/mL (≈ 99.5 µM); in [10], 100 µg/mL (≈ 199 µM); in experiment [5], 10 µg/mL (≈ 19.9 µM); in experiment [6], 50 µg/mL (≈ 99.5 µM). Besides, the MIC in [7] is more than 100 µg/mL; in experiment [8], 10 µg/mL (≈ 19.9 µM).
